Results taken from ChEMBL document CHEMBL1153459, “Tetrahydropyridine derivatives with inhibitory activity on the production of proinflammatory cytokines: part 1” (Bioorg Med Chem Lett, 2009).

Assays:
Blood = test: Inhibition of LPS-induced TNFalpha production in human whole blood by immunoassay; assay type: functional, tissue-based
Summary of the method: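 Human whole blood from consenting volunteers, 988 µL aliquots, was mixed with compound in DMSO and LPS at a final 10 µg/mL, then incubated 6 h at 37 °C. Samples were chilled and spun, and plasma TNFα was measured by immunoassay. Percent inhibition was taken relative to LPS control after subtracting the unstimulated negative control. IC50 from N = 3–4.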

Mus musculus [1] = test: Inhibition of LPS-induced TNFalpha production in orally dosed mouse after 1 hr by ELISA; assay type: functional; conditions: po, read-out: ID50 (the source's name)
Summary of the method: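 Mice fasted overnight (water allowed), then given compound orally as a suspension in 0.5% CMC at 10 mL/kg; controls received vehicle alone. 30 min later LPS in saline was injected i.v. at 0.45 mg/10 mL/kg; normal mice got saline. After 1 h, heparinised vena cava blood was spun and plasma TNFα measured by ELISA. % inhibition was taken against normal and control mice; ID50 derived. N = 5.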

Mus musculus [2] = test: Inhibition of LPS-induced TNFalpha production in mouse at 20 mg/kg, po after 1 hr by ELISA; assay type: functional
Summary of the method: (§1)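 Mice were fasted overnight with water allowed. Compound was given orally as a suspension in 0.5% CMC at 10 mL/kg. After 30 min, LPS in saline was injected iv at 0.45 mg/10 mL/kg. Heparinized vena cava blood was drawn 1 h later and plasma TNFα measured by ELISA. Percent inhibition was taken versus vehicle/LPS control after subtracting normal mice. N = 5.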

Mus musculus [3] = test: Inhibition of LPS-induced TNFalpha production in mouse at 50 mg/kg, po after 1 hr by ELISA; assay type: functional; summary of the method: as §1

| IC50 (Blood) [µM] | Compound | further results |
| --- | --- | --- |
| > 30 | Fc1ccc(-c2[nH]cc(CCCN3CCOCC3)c2-c2ccncc2)cc1 |  |
| 2.98 | Fc1ccc(-c2[nH]cc(C3CCNCC3)c2-c2ccncc2)cc1 | ED50 (Mus musculus [1]): 17.9 mg/kg |
| 22.4 | CN(C)CCCc1c[nH]c(-c2ccc(F)cc2)c1-c1ccncc1 |  |
| > 30 | OC1(c2c[nH]c(-c3ccc(F)cc3)c2-c2ccncc2)CCNCC1 | inhibition in vivo at 20 mg/kg (Mus musculus [2]): -2.7% |
| 28.4 | Fc1ccc(-c2[nH]cc(CCCN3CCCCC3)c2-c2ccncc2)cc1 |  |
| 4.76 | NCCCc1c[nH]c(-c2ccc(F)cc2)c1-c1ccncc1 |  |
| 14.7 | CNCCCc1c[nH]c(-c2ccc(F)cc2)c1-c1ccncc1 |  |
| > 30 | CC(=O)NCCCc1c[nH]c(-c2ccc(F)cc2)c1-c1ccncc1 |  |
| > 30 | Fc1ccc(-c2[nH]cc(CCCN3CCNCC3)c2-c2ccncc2)cc1 |  |
| > 30 | Fc1ccc(-c2[nH]cc(CCCN3CCN(Cc4ccccc4)CC3)c2-c2ccncc2)cc1 |  |
| > 30 | Fc1ccc(-c2[nH]cc(CCCN3CCSCC3)c2-c2ccncc2)cc1 |  |
| > 30 | NCc1c[nH]c(-c2ccc(F)cc2)c1-c1ccncc1 |  |
| > 30 | Fc1ccc(-c2[nH]cc(-c3ccncc3)c2-c2ccncc2)cc1 | inhibition in vivo at 50 mg/kg (Mus musculus [3]): 24.5% |
| > 30 | CN1CCN(CCCc2c[nH]c(-c3ccc(F)cc3)c2-c2ccncc2)CC1 |  |
| 13.8 | NCCCCc1c[nH]c(-c2ccc(F)cc2)c1-c1ccncc1 |  |

| Compound | IC50 (Blood) [µM] | further results |
| --- | --- | --- |
| Fc1ccc(-c2[nH]cc(C3=CCNCC3)c2-c2ccncc2)cc1 | 1.86 | ED50 (Mus musculus [1]): 5.98 mg/kg |
| C[S+]([O-])c1ccc(-c2nc(-c3ccc(F)cc3)c(-c3ccncc3)[nH]2)cc1 (configuration not stated) [SB-203580] | 6.4 | ED50 (Mus musculus [1]): 27.9 mg/kg |
